Experimental data as given in ChEMBL document CHEMBL3272274, “Optical resolution of (+/-)-2,5-dimethyl-2'-hydroxy-9alpha- and -9beta-propyl-6,7-benzomorphans and their pharmacological properties” (J Med Chem, 1976).
Calls of active or inactive are those of the source. The calls are words filed in the database; no cut-off is given here.

What was measured:
[1] = system: Mus musculus; assay: Analgesic activity in sc dosed mouse by Nilsen assay; assay type: functional
[2] = system: Rhesus monkey; assay: Toxicity in monkey assessed as myoclonic jerks at 6 mg/kg, sc; assay type: organism-based, Macaca mulatta; design: dose 6 mg/kg, route subcutaneous; conditions: in vivo
[3] = system: Mus musculus; assay: Analgesic activity in sc dosed mouse by Eddy hot-plate assay; assay type: functional
[4] = system: Mus musculus; assay: Analgesic activity mouse at 20 to 40 mg/kg, sc by Eddy hot-plate assay; assay type: functional, organism-based
Procedure, shortened: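 Mouse analgesia by the Eddy hot-plate assay with subcutaneous injection. The ED50 is expressed with 95% SE limits.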

[5] = system: Mus musculus; assay: Analgesic activity in po dosed mouse by Nilsen assay; assay type: functional
Procedure, shortened: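 Mouse analgesia by the Nilsen test with oral dosing. The ED50 is reported in mg/kg with confidence limits in parentheses.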

[6] = system: Rhesus monkey; assay: Toxicity in monkey at 0.5 to 16 mg/kg; assay type: organism-based, Macaca mulatta; design: dose 0.5-16 mg/kg; conditions: in vivo
[7] = system: Rhesus monkey; assay: Toxicity in monkey assessed as irritable behavior at 10 mg/kg for 1 to 2 hrs; assay type: organism-based, Macaca mulatta; design: dose 10 mg/kg; conditions: in vivo
[8] = system: Rhesus monkey; assay: Toxicity in monkey assessed as apprehensive behavior at 10 mg/kg for 1 to 2 hrs; assay type: organism-based, Macaca mulatta; design: dose 10 mg/kg; conditions: in vivo
[9] = system: Rhesus monkey; assay: Toxicity in monkey assessed as piloerection at 10 mg/kg for 1 to 2 hrs; assay type: organism-based, Macaca mulatta; design: dose 10 mg/kg; conditions: in vivo
[10] = system: Rhesus monkey; assay: Physical dependence capacity in monkey assessed as single dose suppression of morphine withdrawal syndrome at 0.5 to 16 mg/kg; assay type: ADME, organism-based, Macaca mulatta; design: dose 0.5-16 mg/kg; conditions: in vivo
[11] = system: Mus musculus; assay: Toxicity in mouse at 20 to 40 mg/kg, sc; assay type: organism-based; design: dose 20-40 mg/kg, route subcutaneous; conditions: in vivo
[12] = system: Rhesus monkey; assay: Physical dependence capacity in monkey assessed as precipitation of morphine withdrawal syndrome at 5 to 10 mg/kg; assay type: ADME, organism-based, Macaca mulatta; design: dose 5-10 mg/kg; conditions: in vivo
[13] = system: Rhesus monkey; assay: Toxicity in monkey assessed as muscle rigidity at 10 mg/kg for 1 to 2 hrs; assay type: organism-based, Macaca mulatta, Muscle tissue; design: dose 10 mg/kg; conditions: in vivo
[14] = system: Rhesus monkey; assay: Physical dependence capacity in monkey assessed as precipitation of morphine-induced abstinence at 10 mg/kg; assay type: ADME, organism-based, Macaca mulatta; design: dose 10 mg/kg; conditions: in vivo
[15] = system: Rhesus monkey; assay: Toxicity in monkey assessed as restlessness at 10 mg/kg for 1 to 2 hrs; assay type: organism-based, Macaca mulatta; design: dose 10 mg/kg; conditions: in vivo
[16] = system: Rhesus monkey; assay: Toxicity in monkey assessed as tremors at 10 mg/kg for 1 to 2 hrs; assay type: organism-based, Macaca mulatta; design: dose 10 mg/kg; conditions: in vivo
[17] = system: Rhesus monkey; assay: Toxicity in monkey assessed as pupil dilation at 10 mg/kg for 1 to 2 hrs; assay type: organism-based, Macaca mulatta; design: dose 10 mg/kg; conditions: in vivo
[18] = system: Rhesus monkey; assay: Physical dependence capacity in monkey assessed as single dose suppression of morphine withdrawal syndrome at 5 to 10 mg/kg; assay type: ADME, organism-based, Macaca mulatta; design: dose 5-10 mg/kg; conditions: in vivo
[19] = system: Rhesus monkey; assay: Toxicity in monkey assessed as increase spontaneous movement at 10 mg/kg for 1 to 2 hrs; assay type: organism-based, Macaca mulatta; design: dose 10 mg/kg; conditions: in vivo
[20] = system: Rhesus monkey; assay: Physical dependence capacity in monkey assessed as precipitation of morphine-induced abstinence at 0.5 to 16 mg/kg; assay type: ADME, organism-based, Macaca mulatta; design: dose 0.5-16 mg/kg; conditions: in vivo
[21] = system: Mus musculus; assay: Toxicity in mouse at 16 mg/kg, sc; assay type: organism-based; design: dose 16 mg/kg, route subcutaneous; conditions: in vivo
[22] = system: Rhesus monkey; assay: Physical dependence capacity in monkey assessed as precipitation of morphine withdrawal syndrome at 0.5 to 16 mg/kg; assay type: ADME, organism-based, Macaca mulatta; design: dose 0.5-16 mg/kg; conditions: in vivo
[23] = system: Rhesus monkey; assay: Toxicity in monkey at 16 mg/kg; assay type: organism-based, Macaca mulatta; design: dose 16 mg/kg; conditions: in vivo
[24] = system: Rhesus monkey; assay: Toxicity in monkey assessed as depression at 1 to 16 mg/kg for 24 hrs; assay type: organism-based, Macaca mulatta; design: dose 1-16 mg/kg; conditions: in vivo
[25] = system: Mus musculus; assay: Toxicity in mouse at 50 mg/kg, sc; assay type: organism-based; design: dose 50 mg/kg, route subcutaneous; conditions: in vivo
[26] = system: Rhesus monkey; assay: Physical dependence capacity in monkey assessed as single dose suppression of morphine withdrawal syndrome at 2.5 to 10 mg/kg; assay type: ADME, organism-based, Macaca mulatta; design: dose 2.5-10 mg/kg; conditions: in vivo
[27] = system: Rhesus monkey; assay: Toxicity in monkey assessed as gazing behavior at 10 mg/kg; assay type: organism-based, Macaca mulatta; design: dose 10 mg/kg; conditions: in vivo
[28] = system: Rhesus monkey; assay: Toxicity in monkey assessed as head tremor at 10 mg/kg; assay type: organism-based, Macaca mulatta; design: dose 10 mg/kg; conditions: in vivo
[29] = system: Rhesus monkey; assay: Toxicity in monkey assessed as vomiting at 1 to 4 mg/kg for 24 hrs; assay type: organism-based, Macaca mulatta; design: dose 1-4 mg/kg; conditions: in vivo
[30] = system: Rhesus monkey; assay: Physical dependence capacity in monkey assessed as single dose suppression of morphine withdrawal syndrome at 1 to 16 mg/kg; assay type: ADME, organism-based, Macaca mulatta; design: dose 1-16 mg/kg; conditions: in vivo
[31] = system: Rhesus monkey; assay: Toxicity in monkey assessed as severe retching at 1 to 4 mg/kg for 24 hrs; assay type: organism-based, Macaca mulatta; design: dose 1-4 mg/kg; conditions: in vivo
[32] = Mus musculus, sc, read-out: ED50

CCC[C@H]1[C@H]2Cc3ccc(O)cc3[C@]1(C)CCN2C [listing 1 of 2 here]
ED50 [1, 32]: 1.8 mg/kg
Activity [2]: Toxic
ED50 [3, 32]: 1.61 mg/kg

CN1CC[C@]23c4c5ccc(O)c4O[C@H]2[C@@H](O)C=C[C@H]3[C@H]1C5.Cl [MORPHINE HYDROCHLORIDE]
ED50 [1, 32]: 0.8 mg/kg
ED50 [3, 32]: 1.2 mg/kg

CCC[C@H]1[C@H]2Cc3ccc(O)cc3[C@]1(C)CCN2C [listing 2 of 2 here]
Activity [4]: inactive

COc1ccc2c3c1O[C@H]1[C@@H](O)C=C[C@H]4[C@@H](C2)N(C)CC[C@@]341 [CODEINE]
ED50 [5]: 21.4 mg/kg

CCC[C@H]1[C@H]2Cc3ccc(O)cc3[C@]1(C)CCN2C.O=C(O)C(O)c1ccccc1
Activity [6]: Non-toxic
ED50 [1, 32]: 1.2 mg/kg
Activity [7]: Toxic
Activity [8]: Toxic
Activity [9]: Toxic
Activity [10]: Non-toxic
Activity [11]: Toxic
Activity [12]: Non-toxic
Activity [13]: Toxic
ED50 [3, 32]: 1.1 mg/kg
Activity [14]: Non-toxic
Activity [15]: Toxic
Activity [16]: Toxic
Activity [17]: Toxic
Activity [18]: Non-toxic
Activity [19]: Toxic
Activity [20]: Non-toxic

CCC[C@@H]1[C@H]2Cc3ccc(O)cc3[C@]1(C)CCN2C.Cl (racemic)
ED50 [1, 32]: 0.35 mg/kg
Activity [21]: Non-toxic
Activity [22]: Non-toxic
ED50 [3]: 0.64 mg/kg
Activity [23]: Non-toxic

COc1ccc2c3c1O[C@H]1C(=O)CC[C@@]4(O)[C@@H](C2)N(C)CC[C@]314 [OXYCODONE]
ED50 [5]: 1.3 mg/kg

CCC[C@@H]1[C@H]2Cc3ccc(O)cc3[C@]1(C)CCN2C.Cl
Activity [24]: Toxic
Activity [25]: Toxic
Activity [26]: Non-toxic
ED50 [1]: 0.35 mg/kg
Activity [27]: Toxic
ED50 [3]: 0.3 mg/kg
Activity [28]: Toxic
Activity [29]: Toxic
Activity [30]: Toxic
Activity [31]: Toxic
ED50 [5]: 7.26 mg/kg

C=CCN1CC[C@]23c4c5ccc(O)c4O[C@H]2[C@@H](O)C=C[C@H]3[C@H]1C5.Cl [NALORPHINE HYDROCHLORIDE]
ED50 [1, 32]: 4.8 mg/kg
ED50 [3, 32]: 36.4 mg/kg
